# dFosB act-1: activators of mouse delta FosB homodimer; purified delta FosB, TAMRA-CDK5 oligo fluorescence polarization; percent of positive-control signal above neutral wells; activation, % at 25 µM; 0.99% of 340,000 active;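 active = mean activation above about 17%, with every replicate also reaching it, limit read from the data, passing the limit was not always enough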
# IMP-1 inhibitor: blocks Pseudomonas aeruginosa IMP-1 metallo-beta-lactamase; purified IMP-1, nitrocefin hydrolysis, epi-absorbance fluorescence; inhibition, % at 5.6 µM; 0.45% of 290,000 active; AID 1556;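 active = inhibition above the mean plus 3 SD of all compounds in the same screening run, cut at about 4.5% in these data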;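 note: 0% = IMP-1 with DMSO and 100% = DMSO wells lacking enzyme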
#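 System – purified recombinant IMP-1 beta-lactamase · Input – IMP-1 dispensed at 0.2 nM · Timing – 15 min preincubation plus 25 min reaction at 25 °C · Signal – Epi-absorbance fluorescence, 480 nm excitation, 530 nm emission · Measure – percent IMP-1 inhibition derived from blank-referenced optical density · Controls – Enzyme-plus-DMSO low control, enzyme-free DMSO high control · Replication – singlicate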
# HTR2A ag: mouse HTR2A agonism via beta-arrestin recruitment; P35363; CHO-K1 mHTR2A beta-arrestin complementation, luminescence; percent of 30 µM serotonin response; activation, % at 7.6 µM; 0.66% of 360,000 active; AID 624169;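 active = activation above a run cutoff, the mean activation of all tested compounds plus 3 SD, cut at about 14% in these data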;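 note: 0% = plate median of compound wells and 100% = 30 µM serotonin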
# Target sequence (P35363 whole entry, looked up): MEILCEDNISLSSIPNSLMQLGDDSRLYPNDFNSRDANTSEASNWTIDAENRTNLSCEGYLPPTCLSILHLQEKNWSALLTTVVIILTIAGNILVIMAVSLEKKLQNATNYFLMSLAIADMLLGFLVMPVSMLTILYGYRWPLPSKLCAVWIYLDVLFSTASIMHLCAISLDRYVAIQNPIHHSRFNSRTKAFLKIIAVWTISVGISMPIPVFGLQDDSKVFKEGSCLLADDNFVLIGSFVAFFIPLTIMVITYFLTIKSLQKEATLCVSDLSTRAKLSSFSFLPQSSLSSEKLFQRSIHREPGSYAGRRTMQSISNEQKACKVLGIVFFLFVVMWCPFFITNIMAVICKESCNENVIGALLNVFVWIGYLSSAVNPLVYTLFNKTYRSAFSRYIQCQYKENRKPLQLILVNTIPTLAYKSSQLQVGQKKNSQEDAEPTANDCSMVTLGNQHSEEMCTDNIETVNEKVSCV
# VIM-2 inhibitor: blocks Pseudomonas aeruginosa VIM-2 metallo-beta-lactamase | purified VIM-2, nitrocefin hydrolysis, epi-absorbance fluorescence | inhibition, % at 5.6 µM | 0.89% of 290,000 active;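 active = inhibition above the mean of all tested compounds plus 3 SD, cutoff set per screening run, cut at about 7.5% in these data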;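 note: red hydrolysis product quenches plate fluorescence so inhibitors raise well fluorescence; 0% = enzyme with DMSO and 100% = DMSO without enzyme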
# dFosB act-2: delta FosB (mouse) homodimer activation | 2,400 tested, under 10 active | activation, % at 24.9 µM | shares compounds with dFosB act-1 | purified delta FosB, TAMRA-CDK5 oligo fluorescence polarization; normalised: neutral wells 0, positive control 100;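 active = highest replicate activation at or above 34% and every replicate reaching that threshold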;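 note: higher polarization means more probe DNA bound by delta FosB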
# Starred values were filed as active, the others as inactive; nt = not tested or not shown. This is a sample that favours compounds with a hit; in the whole collection about 2.5% have one here.
SMILES,dFosB act-1,IMP-1 inhibitor,HTR2A ag,VIM-2 inhibitor,dFosB act-2
O=C(CNC(=O)C1CCCCC1)NNC(=O)c1ccccc1Br,-3,0,-1,-2,nt
COc1ccc([N+](=O)[O-])cc1NC(=O)COC(=O)c1ccc(O)cc1,53*,-3,-2,0,6
Cc1cc(C)cc(OCC(=O)Nc2ccc(-n3cnnn3)cc2)c1,34*,nt,6,nt,6
CCOc1ccc(NC(=O)Cn2nnc(-c3ccccc3NC(=O)c3cccs3)n2)cc1,52*,-5,1,-3,5
Cc1cc(C)c(OCC(=O)Nc2cccc(NC(=O)c3ccco3)c2)c(Br)c1,0,-1,2,0,nt
CC(=O)c1ccc(NC(=O)c2ccc(-n3cnnn3)cc2)cc1,24*,nt,3,nt,2
CCN1CCc2c(C#N)c(N3CCCCC3)nc(NCc3ccccc3)c2C1,-6,-1,-11,-1,nt
O=C(Nc1ccccc1)Nc1snnc1C(=O)Nc1cccc(O)c1,57*,-2,2,1,1
COc1ccc(/C=C2\SC(=O)N(CC(=O)NNC(=O)c3ccccc3O)C2=O)cc1,67*,-3,0,-4,2
O=C(c1cccs1)N1CCC(c2nc3c(nnn3Cc3ccccc3Cl)c(=O)[nH]2)CC1,-12,0,4,-3,nt
CC(=O)Nc1ccc(NC(=O)c2ccc(NS(=O)(=O)c3cc(C(C)(C)C)cc(C)c3C)cc2)cc1,54*,-2,3,-1,9
COC(=O)C1C2CC3c4[nH]c5cc(OC)ccc5c4CCN3CC2CC(OC(=O)CC(C)=O)C1OC (stereo not drawn),-13,nt,2,nt,nt
COc1cc2c3nnc(-c4ccc(F)cc4)c-3cn(Cc3cccc(C)c3)c2cc1OC,41*,-3,-4,-2,-2
CC(C)CN(C(=O)COC(=O)CN1C(=O)c2ccccc2C1=O)c1c(N)n(Cc2ccccc2)c(=O)[nH]c1=O,-17,nt,-3,nt,nt
Cc1ccc(S(=O)(=O)N(C)C[C@@H]2OCc3cnnn3CCCC(=O)N([C@H](C)CO)C[C@H]2C)cc1,nt,nt,6,nt,nt
CCCS(=O)(=O)N1CCC(C(=O)Oc2ccc(OC)cc2)CC1,1,-2,5,-1,nt
Cc1cc(CN(C)C(=O)C2CCC(=O)N(CCc3ccccc3)C2)n[nH]1 (stereo not drawn),-4,-3,4,-3,nt
Cc1nc2c(sc(=S)n2Cc2ccco2)c(=O)n1CC(=O)Nc1ccccc1F,83*,6.0*,1,-2,-1
Cc1ccc(NC(=O)c2ncc(Cl)c(Cl)c2Cl)cc1C,26*,3,-1,0,0
CC(=O)c1c(C)[nH]c(C(=O)OCc2c(F)cccc2Cl)c1C,21*,-2,-3,-3,0
O=C(NCCc1nc2ccccc2[nH]1)/C(=C/c1ccc2c(c1)OCO2)NC(=O)c1ccc(Cl)cc1Cl,20*,-3,-3,-4,1
O=C(N/N=C/c1ccc2c(c1)OCO2)c1ccc(NC(=O)c2ccc(F)cc2)cc1,103*,-3,-6,-1,-1
CCNc1nc(Cl)nc(-c2cn(-c3ccccc3)c3ccccc23)n1,22*,-3,4,-2,3
O=C(Nc1ccccc1O)/C(=C\c1ccccc1)NC(=O)c1ccccc1,-5,-1,2,-4,nt
NC(=O)c1nc(-c2cccs2)nc2c1[nH]c(=O)n2-c1ccc(F)cc1,123*,0,1,1,1
SMILES,dFosB act-1,IMP-1 inhibitor,HTR2A ag,VIM-2 inhibitor,dFosB act-2
CCCC(=O)Nc1ccccc1-c1nnn(CC(=O)Nc2ccc(OC)cc2)n1,10,-2,-3,-2,nt
CCOc1ccc(CNC(=O)Cn2c(=O)c3cccn3c3ccccc32)cc1,41*,6.2*,-3,-1,-1
COc1ccc2c(c1)c(=O)c(C(=O)c1ccc(C)cc1)cn2CC(=O)Nc1ccc(F)cc1,22*,-4,4,-1,-1
Cc1cccc(NC(=O)CCC(=O)Nc2nnc(C3CCCCC3)s2)c1,30*,-2,1,-2,4
Cc1sc2ncnc(N3CCC(C(=O)Nc4cc(S(C)(=O)=O)ccc4Cl)CC3)c2c1C,2,nt,-6,nt,nt
O=C(OCC(=O)N1CCc2ccccc2C1)c1ccc(O)cc1,-7,nt,-6,nt,nt
CCc1noc(C)c1C(=O)OCC(=O)c1ccccc1OC,-3,-2,1,-3,nt
